Consider 22 compounds from ChEMBL document CHEMBL4665864, “Indole acrylonitriles as potential anti-hyperglycemic agents: Synthesis, α-glucosidase inhibitory activity and molecular docking studies” (Bioorg Med Chem, 2020).

pIC50: −log10 of the molar value.

The first assay can be described thus: Inhibition of Saccharomyces cerevisiae alpha-glucosidase using p-nitrophenyl-alpha-D-glucopyranoside as substrate preincubated with enzyme for 5 mins followed by substrate addition and measured after 30 mins by microplate reader analysis.
Conditions: not given; call rule not given here
The method in brief:
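Yeast enzyme solution 2.5 U mL-1 and p-NPG made up in 0.07 M phosphate buffer, pH 6.8. Enzyme, buffer and test compound preincubated 5 min at 37 °C, then 10 mM p-NPG stock added and incubated 30 min at 37 °C. Reaction stopped with 0.2 M Na2CO3, p-nitrophenol read at 405 nm. Percent inhibition taken against buffer-only control; IC50 from dose-response curves of compounds giving ≥50% inhibition.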
For `N#C/C(=C\c1ccc(-c2ccccc2)cc1)C(=O)c1c[nH]c2ccccc12`, the IC50 entry is given as “Not Active”.

As for `N#C/C(=C\c1cccnc1)C(=O)c1c[nH]c2ccccc12`, the IC50 result is reported as “Not Active”.

In the case of `N#C/C(=C\c1ccco1)C(=O)c1c[nH]c2ccccc12`, the IC50 entry is recorded as “Not Active”.

Regarding `N#C/C(=C\c1ccc2ccccc2c1)C(=O)c1c[nH]c2ccccc12`, the IC50 entry is “Not Active”.

With `N#C/C(=C\c1cccc(OCc2ccccc2)c1)C(=O)c1c[nH]c2ccccc12`, the IC50 entry is “Not Active”.

On to `N#C/C(=C\c1cccc([N+](=O)[O-])c1)C(=O)c1c[nH]c2ccccc12`, for which the IC50 result is “Not Active”.

Turning to `N#C/C(=C\c1ccc(Cl)cc1)C(=O)c1c[nH]c2ccccc12`, the IC50 entry is on record as “Not Active”.

As for `N#C/C(=C\c1cc(Cl)cc(Cl)c1O)C(=O)c1c[nH]c2ccccc12`, the IC50 result is reported as “Not Active”.

In the case of `CN(C)c1ccc(/C=C(\C#N)C(=O)c2c[nH]c3ccccc23)cc1`, the IC50 entry is recorded as “Not Active”.

With `N#C/C(=C\c1ccncc1)C(=O)c1c[nH]c2ccccc12`, the IC50 entry is on record as “Not Active”.

Turning to `COc1ccc(/C=C(\C#N)C(=O)c2c[nH]c3ccccc23)c(F)c1`, the IC50 entry is reported as “Not Active”.

As to `N#C/C(=C\c1c(Cl)cccc1Cl)C(=O)c1c[nH]c2ccccc12`, the IC50 result is “Not Active”.

With `Cc1ccccc1/C=C(\C#N)C(=O)c1c[nH]c2ccccc12`, the IC50 entry is “Not Active”.

Turning to `N#C/C(=C\c1ccc(OCc2ccccc2)cc1)C(=O)c1c[nH]c2ccccc12`, the IC50 result is recorded as “Not Active”.

Staying with this assay, now noted: read-out: IC50.
For the compound `N#C/C(=C\c1ccccc1OCc1ccccc1)C(=O)c1c[nH]c2ccccc12`, the pIC50 (usually −log10 of the IC50, conventionally taken in molar units) is 5.92.

For the compound `N#C/C(=C\c1cccc2ccccc12)C(=O)c1c[nH]c2ccccc12`, the pIC50 was 6.22.

Consider `COc1ccc(/C=C(\C#N)C(=O)c2c[nH]c3ccccc23)cc1OCc1ccccc1`, for which the pIC50 is 5.99.

As for `COc1cc(/C=C(\C#N)C(=O)c2c[nH]c3ccccc23)cc(OC)c1Br`, the pIC50 was 6.28.

As to `N#C/C(=C\c1ccc2ccc3cccc4ccc1c2c34)C(=O)c1c[nH]c2ccccc12`, the negative-log IC50 (pIC50) is 5.87.

In the case of `COc1cccc(/C=C(\C#N)C(=O)c2c[nH]c3ccccc23)c1Cl`, the pIC50 was 6.02.

As to `N#C/C(=C\c1ccc([N+](=O)[O-])cc1)C(=O)c1c[nH]c2ccccc12`, the pIC50 is 6.06.

As to `C[C@H]1O[C@H](O[C@H]2[C@H](O)[C@@H](O)[C@@H](O[C@H]3[C@H](O)[C@@H](O)C(O)O[C@@H]3CO)O[C@@H]2CO)[C@H](O)[C@@H](O)[C@@H]1N[C@H]1C=C(CO)[C@@H](O)[C@H](O)[C@H]1O` (some centres not stated) [ACARBOSE], the pIC50 is 5.54.
